Laboratory results reported in publication PMC10763047 (Chemical Science, 2023).

Columns and labels:
p110α [1] = target: p110α (Homo sapiens, UniProt P42336, E545K); experiment: Western blot of p110α degradation in MCF7 cells; type: cell-based; details: pretreatment before WJ112-14
Method in brief: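 MCF7 cells (p110α E545K) were exposed to test compound for 6 h, or 6 h and 24 h in some runs. Integrated PI3Kα western blot signals were normalised to α-tubulin and DMSO. SD came from biological triplicates at selected concentrations. Mechanistic runs used pretreatment with bortezomib, MLN4924 or TAK-243, a glutarimide-methylated CRBN-binding-dead analogue, and washout to follow p110α recovery.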

p110α [2] = experiment: Western blot of p110α degradation in a panel of cell lines; type: cell-based; details: MCF7 and T47D cell lines

Chain of p110α (Homo sapiens, UniProt P42336, E545K) (P42336 whole entry E545K): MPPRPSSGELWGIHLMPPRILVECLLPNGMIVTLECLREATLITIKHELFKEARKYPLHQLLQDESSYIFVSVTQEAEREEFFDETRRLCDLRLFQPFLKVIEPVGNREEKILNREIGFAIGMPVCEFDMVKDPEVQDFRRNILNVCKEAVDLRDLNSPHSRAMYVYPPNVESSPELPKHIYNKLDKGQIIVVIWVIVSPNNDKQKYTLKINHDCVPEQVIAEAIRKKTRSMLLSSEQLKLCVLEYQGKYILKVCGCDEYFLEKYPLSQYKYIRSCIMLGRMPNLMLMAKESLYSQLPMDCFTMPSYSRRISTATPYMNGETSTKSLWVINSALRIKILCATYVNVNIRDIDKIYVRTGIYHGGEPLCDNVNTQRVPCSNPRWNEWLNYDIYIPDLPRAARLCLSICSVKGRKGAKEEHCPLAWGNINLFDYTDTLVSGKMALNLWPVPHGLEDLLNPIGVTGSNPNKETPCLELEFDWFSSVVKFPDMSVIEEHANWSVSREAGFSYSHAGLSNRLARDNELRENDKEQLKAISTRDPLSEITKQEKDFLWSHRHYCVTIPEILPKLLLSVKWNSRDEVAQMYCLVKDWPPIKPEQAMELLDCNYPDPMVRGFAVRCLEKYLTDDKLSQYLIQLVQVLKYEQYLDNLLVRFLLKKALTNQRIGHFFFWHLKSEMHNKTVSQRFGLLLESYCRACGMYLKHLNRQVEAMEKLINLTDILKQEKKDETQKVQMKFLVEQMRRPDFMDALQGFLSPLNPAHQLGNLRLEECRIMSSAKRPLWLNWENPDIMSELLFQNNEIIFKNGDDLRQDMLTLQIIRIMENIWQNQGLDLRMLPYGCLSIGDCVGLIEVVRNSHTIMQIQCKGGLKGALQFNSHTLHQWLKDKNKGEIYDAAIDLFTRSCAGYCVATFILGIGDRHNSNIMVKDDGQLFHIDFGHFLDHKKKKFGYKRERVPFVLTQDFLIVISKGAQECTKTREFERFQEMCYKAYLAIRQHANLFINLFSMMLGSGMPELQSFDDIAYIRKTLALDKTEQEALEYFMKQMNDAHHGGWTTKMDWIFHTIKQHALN
Chain of p110α (Homo sapiens, UniProt P42336, E545K) (P27986 whole entry partner): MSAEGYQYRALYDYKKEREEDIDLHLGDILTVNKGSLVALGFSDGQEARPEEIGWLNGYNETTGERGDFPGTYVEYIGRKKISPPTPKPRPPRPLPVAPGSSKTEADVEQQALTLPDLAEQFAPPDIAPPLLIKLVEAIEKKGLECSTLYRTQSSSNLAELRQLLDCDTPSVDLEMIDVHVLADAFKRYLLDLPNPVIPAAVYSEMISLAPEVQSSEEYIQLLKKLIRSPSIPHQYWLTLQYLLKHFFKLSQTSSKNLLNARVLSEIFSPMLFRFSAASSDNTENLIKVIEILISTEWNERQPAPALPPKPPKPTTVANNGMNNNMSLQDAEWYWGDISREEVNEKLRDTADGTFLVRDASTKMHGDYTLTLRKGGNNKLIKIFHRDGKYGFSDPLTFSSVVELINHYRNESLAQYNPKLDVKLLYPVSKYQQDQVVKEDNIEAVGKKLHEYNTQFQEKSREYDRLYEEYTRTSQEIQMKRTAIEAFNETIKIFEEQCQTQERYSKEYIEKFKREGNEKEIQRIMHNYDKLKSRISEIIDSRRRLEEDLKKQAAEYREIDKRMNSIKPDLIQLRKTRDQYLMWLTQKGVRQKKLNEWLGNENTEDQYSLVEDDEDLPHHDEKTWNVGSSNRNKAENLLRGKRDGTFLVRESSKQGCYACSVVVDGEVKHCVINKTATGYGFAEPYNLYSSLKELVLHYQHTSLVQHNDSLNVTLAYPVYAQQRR

| rescue of p110α from WJ112-14 degradation by pretreatment (p110α [1]) | Compound | p110α degradation (p110α [2]) |
| --- | --- | --- |
| full rescue of p110α | NS(=O)(=O)OC[C@@H]1C[C@@H](n2ccc3c(N[C@H]4CCc5ccccc54)ncnc32)C[C@@H]1O [MLN4924] |  |
| full rescue of p110α | NS(=O)(=O)OC[C@H]1C[C@@H](Nc2ccnc3cc(-c4cccc(SC(F)(F)F)c4)nn23)[C@H](O)[C@@H]1O [TAK-243] |  |
| full rescue of p110α | CC(C)C[C@H](NC(=O)[C@H](Cc1ccccc1)NC(=O)c1cnccn1)B(O)O [bortezomib] |  |
| rescue of p110α | Nc1cccc2c1C(=O)N(C1CCC(=O)NC1=O)C2=O (centres unmarked) [pomalidomide] |  |
|  | Cc1nc(-c2cn3c(n2)-c2ccc(-c4cnn(C(C)(C)C(N)=O)c4)cc2OCC3)n(C(C)C)n1 [taselisib] | inactive |
